Measurements from ChEMBL document CHEMBL1141164, “Design and synthesis of a series of melamine-based nitroheterocycles with activity against Trypanosomatid parasites” (J Med Chem, 2005).

How the values were obtained:
[1] = target: T1, Nucleoside transporter 2 (Trypanosoma brucei brucei) (UniProt Q9U763); assay: In vitro inhibitory concentration against P2 aminopurine transporter of Trypanosoma brucei brucei 427 adenosine (0.5 uM) uptake in presence of 1 mM inosine
T1 sequence (whole entry): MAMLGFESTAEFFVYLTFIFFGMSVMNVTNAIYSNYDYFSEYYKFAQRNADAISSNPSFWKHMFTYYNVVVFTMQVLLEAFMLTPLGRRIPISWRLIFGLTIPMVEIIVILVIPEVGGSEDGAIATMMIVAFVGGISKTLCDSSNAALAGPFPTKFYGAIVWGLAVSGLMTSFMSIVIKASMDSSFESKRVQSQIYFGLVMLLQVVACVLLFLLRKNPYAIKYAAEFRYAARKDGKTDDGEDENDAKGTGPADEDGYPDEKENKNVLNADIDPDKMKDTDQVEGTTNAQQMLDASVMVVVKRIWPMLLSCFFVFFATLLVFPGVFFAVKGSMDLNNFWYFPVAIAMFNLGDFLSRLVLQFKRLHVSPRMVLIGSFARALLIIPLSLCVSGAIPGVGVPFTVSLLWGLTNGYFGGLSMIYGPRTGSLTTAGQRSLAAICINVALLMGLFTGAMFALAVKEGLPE
Procedure, shortened: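 Blood-purified T. b. brucei 427 held on ice in Carter's buffered saline. Uptake of radiolabeled adenosine fixed at 0.5 μM via P2, measured with 1 mM inosine present to block P1, by centrifugation through oil over a range of inhibitor concentrations. IC50 obtained by plotting inhibition against inhibitor concentration.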

Mus musculus [2] = assay: In vivo antitrypanosomal activity at a dose of 4*1 mg/kg, i.p., in mice infected with Trypanosoma brucei brucei STIB 795 strain, measured as survival days (control 7 days); type: functional
Mus musculus [3] = assay: In vivo antitrypanosomal activity at a dose of 4*1 mg/kg, i.p., in mice infected with Trypanosoma brucei rhodesiense STIB 900 strain, measured as cured/infected; 0/4; type: functional
Mus musculus [4] = assay: In vivo antitrypanosomal activity at a dose of 4*1 mg/kg, i.p., in mice infected with Trypanosoma brucei brucei STIB 795 strain; 2/4; type: functional
Mus musculus [5] = assay: In vivo antitrypanosomal activity at a dose of 4*8 mg/kg, i.p., in mice infected with Trypanosoma brucei rhodesiense STIB 900 strain, measured as survival days (control 7 days); ND is not determined; type: functional
Trypanosoma cruzi [6] = assay: In vitro inhibitory concentration against intracellular amastigotes of Trypanosoma cruzi in rat skeletal myoblasts incubated for 37 degree C for 4 days; type: functional, organism-based; settings: 96 h
Procedure, shortened: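 L-6 myoblasts seeded at 2000 cells/well in RPMI 1640 with 10% FBS and 2 mM L-glutamine. After 24 h, 5000 T. cruzi Tulahuen C2C4 (LacZ) trypomastigotes added with serial drug dilution. Incubated 4 days at 37 °C in 5% CO2, then CPRG/Nonidet added.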

[7] = tested on: Trypanosoma brucei brucei; assay: In vitro inhibitory concentration against blood stream Trypanosoma brucei brucei AT1 wild type incubated for 72 h at 37 degree C; type: functional, organism-based
Procedure, shortened: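 Wild-type T. b. brucei trypomastigotes, tested alongside the P2 knockout (TbAT1-/-). Alamar Blue viability assay used to derive IC50 values.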

Mus musculus [8] = assay: In vivo antitrypanosomal activity at a dose of 4*8 mg/kg, i.p., in mice infected with Trypanosoma brucei rhodesiense STIB 900 strain, measured as cured/infected; 4/4; type: functional
[9] = tested on: Trypanosoma brucei rhodesiense; assay: Inhibitory concentration in vitro against blood stream Trypanosoma brucei rhodesiense incubated for 72 hr at 37 degree C; type: functional, organism-based
Procedure, shortened: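 T. b. rhodesiense STIB900 trypomastigotes, a 1982 human isolate from Tanzania, grown in minimum essential medium with 2-mercaptoethanol and 15% heat-inactivated horse serum. Drug dilutions 90 to 0.123 μg/mL, 72 h at 37 °C, 5% CO2.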

[10] = tested on: Trypanosoma brucei brucei; assay: In vitro inhibitory concentration against blood stream Trypanosoma brucei brucei AT1 knockout mutant with a non functional P2 transporter incubated for 72 h at 37 degree C; type: organism-based
Procedure, shortened: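 Bloodstream T. b. brucei trypomastigotes, wild type or P2 transporter knockout (TbAT1-/-), were tested side by side. Viability was read by Alamar Blue fluorescence and IC50 values were determined.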

Mus musculus [11] = assay: In vivo antitrypanosomal activity at a dose of 4*1 mg/kg, i.p., in mice infected with Trypanosoma brucei rhodesiense STIB 900 strain, measured as survival days (control 7 days); ND is not determined; type: functional
Leishmania donovani [12] = assay: Inhibitory concentration in vitro against intracellular amastigotes of Leishmania donovani in mouse peritoneal macrophages incubated for 96 hr at 27 degree C
L6 = assay: Concentration causing cytotoxicity to 50% of L-6 rat skeletal myoblasts; type: functional, cell-based
Procedure, shortened: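 L-6 rat skeletal myoblasts run in the same Alamar Blue assay as the trypanosome screen. Serial dilutions spanning 90 to 0.123 μg/mL, 72 h at 37 °C under 5% CO2, then Alamar Blue for a further 2–4 h. Fluorescence read at ex 536/em 588 nm and expressed as % of control to give IC50.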

Leishmania donovani [13] = assay: Inhibitory concentration in vitro against intracellular amastigotes of Leishmania donovani in mouse peritoneal macrophages incubated for 96 hr at […]; tox is toxic to macrophages
Mus musculus [14] = assay: In vivo antitrypanosomal activity at a dose of 4*20 mg/kg, i.p., in mice infected with Trypanosoma brucei rhodesiense STIB 900 strain, measured as survival days (control 7 days); type: functional
Mus musculus [15] = assay: In vivo antitrypanosomal activity at a dose of 4*20 mg/kg, i.p., in mice infected with Trypanosoma brucei rhodesiense STIB 900 strain; 0/4; type: functional
Trypanosoma cruzi [16] = assay: In vivo activity at a dose of 15 mg/kg, i.p., for 5 doses in rodent model with Trypanosoma cruzi, measured as survival days (control 13 days); settings: route intraperitoneal
Trypanosoma cruzi [17] = assay: In vivo activity at a dose of 45 mg/kg, p.o., for 5 doses in rodent model with Trypanosoma cruzi, measured as survival days (control 13 days); settings: route oral
Trypanosoma brucei [18] = assay: Inhibitory concentration against RAD51-/- mutant Trypanosoma brucei
Trypanosoma brucei [19] = assay: Inhibitory concentration against wild-type (427) Trypanosoma brucei; type: functional, organism-based; settings: Trypanosoma brucei
Trypanosoma cruzi [20] = assay: In vivo percent inhibition of compound at a dose of 45 mg/kg, p.o., for 5 doses in rodent model with Trypanosoma cruzi [ND = not determined]; settings: po

Structure (SMILES)	IC50 [1] [µM]	IC50 (Trypanosoma cruzi [6]) [µM]	IC50 [7] [nM]	IC50 [9] [nM]	IC50 [10] [nM]	IC50 (L6) [µM]	IC50 (Leishmania donovani [13])	also measured
Nc1nc(N)nc(Nc2ccc([As]3SCC(CO)S3)cc2)n1 (stereo not drawn) [MELARSOPROL]	1.2	0.006	53	6	120			Survival (Mus musculus [2]): >60 days; Cured/Infected (Mus musculus [3]): 0; Cured/Infected (Mus musculus [4]): 2; Survival (Mus musculus [5]): >60 days; Cured/Infected (Mus musculus [8]): 4; Survival (Mus musculus [11]): 21.25 days; IC50 (Leishmania donovani [12]): 7.8 µM
O=[N+]([O-])c1ccc(/C=N/O)o1 [NIFUROXIME]	300		1180	680	1260	40	Toxic	
N/N=C/c1ccc([N+](=O)[O-])o1	404		23500	2300	13500	20	Toxic	
CN(C)c1nc(N/N=C/c2ccc([N+](=O)[O-])o2)nc(N(C)C)n1	129	0.38	200	3	300	18.7	Toxic	Survival (Mus musculus [14]): 7.25 days; Cured/Infected (Mus musculus [15]): 0; Survival (Trypanosoma cruzi [16]): 12.8 days
Nc1nc(N)nc(N/N=C/c2cccs2)n1	4.9	85.8	89000	10200	170000	78.2	Toxic	
Nc1nc(N)nc(N/N=C/c2cccc([N+](=O)[O-])c2)n1		328	> 75000	52900				
O=C(Cn1ccnc1[N+](=O)[O-])NCc1ccccc1 [BENZNIDAZOLE]								Survival (Trypanosoma cruzi [17]): >30 days; IC50 (Trypanosoma brucei [18]): 114 µM; IC50 (Trypanosoma brucei [19]): 116 µM; inhibition in vivo at 45 mg/kg (Trypanosoma cruzi [20]): 100%
Nc1nc(N)nc(N/N=C/c2ccc([N+](=O)[O-])s2)n1	1.9	2.6	850	240	1520	11.8	Toxic	
Nc1nc(N)nc(N/N=C/c2ccc([N+](=O)[O-])cc2)n1		91.5	> 75000	29900				
